Compound activity as filed in PubChem BioAssay.
An excerpt weighted towards active compounds, which were near 2.9% of everything screened.
TRPC6 act: mouse TRPC6 channel activation; Q61143; HEK293-TRPC6 membrane potential dye fluorescence; active compounds read high; B-score at 10 µM; 0.13% of 310,000 active; AID 2550;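 active = B-score of the integrated fluorescence ratio above library mean plus 3 SD, and starting fluorescence ratio within library mean plus 5 SD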;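 note: higher score means more depolarization so channel activation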
Target sequence (Q61143 whole entry, looked up): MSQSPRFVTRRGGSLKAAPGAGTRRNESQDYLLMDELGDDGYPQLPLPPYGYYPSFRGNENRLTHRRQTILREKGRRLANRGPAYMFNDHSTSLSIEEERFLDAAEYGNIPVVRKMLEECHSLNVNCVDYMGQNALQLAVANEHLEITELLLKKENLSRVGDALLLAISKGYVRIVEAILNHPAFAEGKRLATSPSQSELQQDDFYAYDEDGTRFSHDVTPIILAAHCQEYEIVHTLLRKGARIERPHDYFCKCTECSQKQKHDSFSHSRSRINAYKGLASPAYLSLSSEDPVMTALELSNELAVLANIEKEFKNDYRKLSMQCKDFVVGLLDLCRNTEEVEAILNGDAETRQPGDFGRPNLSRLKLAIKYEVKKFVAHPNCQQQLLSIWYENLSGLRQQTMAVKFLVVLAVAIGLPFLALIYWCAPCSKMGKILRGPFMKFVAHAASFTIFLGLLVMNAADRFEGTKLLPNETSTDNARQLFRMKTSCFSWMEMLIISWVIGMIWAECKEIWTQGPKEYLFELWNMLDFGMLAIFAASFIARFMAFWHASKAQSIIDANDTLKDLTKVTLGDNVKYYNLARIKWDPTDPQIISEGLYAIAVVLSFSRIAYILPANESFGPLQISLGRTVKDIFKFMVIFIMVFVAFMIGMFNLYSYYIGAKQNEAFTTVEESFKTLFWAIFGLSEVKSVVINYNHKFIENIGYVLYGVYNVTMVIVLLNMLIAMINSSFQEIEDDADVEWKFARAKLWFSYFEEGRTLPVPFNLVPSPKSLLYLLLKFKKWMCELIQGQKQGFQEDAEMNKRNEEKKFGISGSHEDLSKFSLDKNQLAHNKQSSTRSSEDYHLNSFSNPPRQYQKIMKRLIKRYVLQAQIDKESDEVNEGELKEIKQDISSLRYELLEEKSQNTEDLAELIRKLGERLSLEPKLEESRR
Kir21 block: inhibitors of mouse Kir2.1 inward-rectifier potassium channel | P35561 | HEK293-Kir2.1, FluxOR thallium flux fluorescence; active compounds read low | B-score at 10 µM | 0.85% of 310,000 active | AID 1672;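 active = fluorescence ratio B-score at or below minus 3 SD of library scores, with starting-brightness B-score within 2 SD, cut at about -4.2 in these data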;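 note: channel flux triggered by added potassium and thallium sulfate stimulus; B-score of peak minus minimum fluorescence over baseline after thallium stimulus; more negative B-score means stronger Kir2.1 block with less thallium influx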
TRPC4 act: TRPC4 (mouse) channel activation | HEK293 TRPC4beta/mu-opioid, Fluo4 calcium fluorescence; active compounds read high | B-score at 10 µM | Q9QUQ5 | 0.49% of 310,000 active;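 active = B-score above 5 SD of library B-scores, and initial fluorescence ratio not above library mean plus 5 SD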;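 note: positive B-score marks a calcium rise read as TRPC4 activation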
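Assay system: HEK293 stable line with TRPC4beta plus mu-opioid receptor; schedule: 45 min room-temperature Fluo4 loading, 110 s read; technique: kinetic Fluo4 calcium fluorescence; evaluation: integrated baseline-normalised fluorescence ratio, converted to per-well B score; controls: buffer (low) and maximal DAMGO (high)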
TRPC6 inhibitor: mouse TRPC6 channel inhibition; Q61143; HEK293-TRPC6, membrane potential dye, ACh-evoked depolarization; active compounds read low; B-score at 10 µM; 1.1% of 310,000 active; AID 2553;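 active = B-score under library mean minus 3 SD, initial fluorescence not abnormally high, positive integrated signal ratio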;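 note: B-score derived from integrated fluorescence ratio over the kinetic read; more negative B-score means stronger inhibition of depolarization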
TRPC4 inh: inhibitors of mouse TRPC4 channel | Q9QUQ5 | HEK293 TRPC4beta/mu-opioid, DAMGO-evoked Fluo4 calcium flux; active compounds read low | B-score at 10 µM | 0.39% of 300,000 active | AID 2247;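 active = B-score over 3 SD under the library average, no early fluorescence shift, positive overall ratio signal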
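Material: HEK293 cells with stable TRPC4beta plus mu-opioid receptor expression / Probe or stimulus: DAMGO in two steps, submaximal then maximal / Compound: single concentration per test compound / Technique: kinetic Fluo4 fluorescence imaging of calcium influx / Read-out: per-well B score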
TRPC4 potent: allosterically enhances the mouse TRPC4 cation channel; AID 2227; 0.42% of 310,000 active; Q9QUQ5; HEK293 TRPC4beta/mu-opioid, DAMGO EC20, Fluo-4 Ca2+ flux; active compounds read high; B-score at 10 µM;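 active = B-score of calcium response area above 5 SD of library B-scores, with initial fluorescence ratio within 5 SD of library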
TRPC4 spec 2: second check of whether TRPC6 inhibitors also affect mouse TRPC4; 42% of 920 active; AID 2776; HEK293 TRPC4/MOR, membrane potential dye fluorescence; channel activated by saturating DAMGO dose; inhibition, % at 10 µM; shares compounds with TRPC6 inhibitor;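 active = compounds whose fluorescence signal differed from control wells by over 3 SD, either direction, in both duplicate plates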
TRPC4 spec: selectivity of TRPC6 inhibitors: effect on mouse TRPC4 | shares compounds with TRPC6 inhibitor | HEK293 TRPC4/mu-opioid, membrane potential fluorescence | activity change, negative = inhibition, % at 10 µM | 61% of 920 active | AID 2777;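 active = rise or fall in signal beyond 3 SD of buffer-only wells in both replicate plates, either sign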;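 note: integrated kinetic ratio of fluorescence range over baseline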
HEK293 MPD ctr 2-1: parental HEK293 nonspecific activity of TRPC6 inhibitors, second screen; shares compounds with TRPC6 inhibitor; parental HEK293 membrane potential dye fluorescence; maximal acetylcholine challenge after compound addition; signal change vs control, % at 10 µM; 31% of 920 active; AID 2779;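 active = membrane potential signal moving either way by over 3 SD of the maximum-effect control, in both duplicate plates, meaning non-specific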
HEK293 MPD ctr-1: checks TRPC6 inhibitor effects in parental HEK293 cells | shares compounds with TRPC6 inhibitor | 60% of 920 active | parental HEK293 membrane potential dye fluorescence | membrane potential signal change, % at 10 µM;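 active = membrane potential signal shifting up or down by more than 3 SD of buffer-only wells, on both duplicate plates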
HEK293 MPD ctr-2: counter-screen for TRPC6 modulators: effect in parental HEK293 cells; membrane potential dye fluorescence; 51% of 2,400 active; membrane potential signal change, % at 10 µM; AID 488924; shares compounds with TRPC6 inhibitor;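 active = membrane potential signal moves up or down beyond 5 SD from buffer-only wells, on both duplicate plates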
HEK293 MPD ctr 2-2: second counter-screen for TRPC6 modulators: effect in parental HEK293 cells. shares compounds with TRPC6 inhibitor. membrane potential dye fluorescence; after compound, maximal acetylcholine stimulation. inhibition, % at 10 µM. 14% of 2,400 active. AID 488926;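 active = membrane potential signal drops by more than 5 SD from the mean control signal, in both duplicate plates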
TRPC4 ctr mod: tests whether TRPC6 modulators also affect mouse TRPC4. shares compounds with TRPC6 inhibitor. HEK293 TRPC4/mu-opioid, membrane potential fluorescence. percent change from control (negative = decrease, positive = increase), % at 10 µM. 69% of 2,400 active. AID 488927;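 active = membrane potential signal moved up or down beyond 5 SD of buffer control wells, in both duplicate plates, actives on both sides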
TRPC4/MOR inh 2: second selectivity test of TRPC6 modulators against mouse TRPC4; shares compounds with TRPC6 inhibitor; HEK293 TRPC4/mu-opioid, membrane potential dye fluorescence; stimulated with maximal-effect DAMGO; inhibition, % at 10 µM; 55% of 2,400 active;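 active = drop in membrane potential signal beyond 5 SD of the control wells in both duplicate plates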;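 note: TRPC4 counter screen for TRPC6 hits run under conditions tuned for TRPC6 not TRPC4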
TRPC6 block conf: mouse TRPC6 inhibitor confirmation; shares compounds with TRPC6 inhibitor; HEK293-TRPC6, membrane potential dye, ACh-evoked depolarization; inhibition, % at 10 µM; 43% of 3,300 active;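 active = fluorescence ratio falls more than 5 SD below the full-stimulation control mean, in both duplicate runs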;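 note: integrated fluorescence ratio of peak minus minimum over baseline after agonist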
TRPC6 act conf: mouse TRPC6 activator confirmation; shares compounds with TRPC6 inhibitor; HEK293-TRPC6 membrane potential dye fluorescence, FDSS; activation, % at 10 µM; 11% of 2,800 active; AID 488961;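 active = ratio signal rise beyond 5 SD above unstimulated control wells' mean, seen in both duplicate runs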
Each line names hits and unclear results; the compound was inactive in the other large screens (follow-up assays come after a bar, where shown).

CCN(CC)CCNC(=O)c1nn(-c2ccc(C)cc2)c(=O)c2c1c1ccccc1n2C	TRPC6 inhibitor -8.88 | TRPC4 spec 2 56.5% | TRPC4 spec -15.0% | HEK293 MPD ctr 2-1 inactive | HEK293 MPD ctr-1 -187.0% | TRPC6 block conf 64.4% | TRPC6 act conf inactive
CCOC(=O)c1cnc2c(OC)cccc2c1NCc1cccnc1	TRPC6 inhibitor -7.51 | TRPC4 spec 2 inactive | TRPC4 spec inactive | HEK293 MPD ctr 2-1 -15.0% | HEK293 MPD ctr-1 inactive | TRPC6 block conf 82.6% | TRPC6 act conf inactive
CCN(CC)CCCNC(=O)c1sc2nc(-c3ccc(F)cc3)cn2c1C	none
O=C(c1cccc(F)c1)N1CCN(S(=O)(=O)c2ccc(C(F)(F)F)cc2)CC1	TRPC6 act 14, TRPC6 inhibitor -12 (no result: TRPC4 inh) | HEK293 MPD ctr-2 inactive | HEK293 MPD ctr 2-2 inactive | TRPC4 ctr mod inactive | TRPC4/MOR inh 2 inactive | TRPC6 block conf 62% | TRPC6 act conf 72%
O=S(=O)(NCC(c1ccco1)N1CCN(c2ccc(F)cc2)CC1)c1ccc(F)cc1 (centres undefined)	none
CCN(CCCNc1ncnc2nc[nH]c12)c1cccc(C)c1	TRPC6 inhibitor -6.3 | HEK293 MPD ctr-2 inactive | HEK293 MPD ctr 2-2 inactive | TRPC4 ctr mod inactive | TRPC4/MOR inh 2 inactive | TRPC6 block conf inactive | TRPC6 act conf inactive
COC(=O)c1ccc(NC(=O)N2CCCC(C(=O)c3ccccc3OC)C2)cc1 (centres undefined)	TRPC6 inhibitor -9.2 | TRPC4 spec 2 inactive | TRPC4 spec inactive | HEK293 MPD ctr 2-1 226% | HEK293 MPD ctr-1 inactive | TRPC6 block conf inactive
CCOC(=O)c1cnc2c(C(=O)OC)cccc2c1NCCN1CCOCC1	TRPC6 inhibitor -5 | HEK293 MPD ctr-2 137.0% | HEK293 MPD ctr 2-2 inactive | TRPC4 ctr mod 20.5% | TRPC4/MOR inh 2 47.0% | TRPC6 block conf 48.0%
N=C1/C(=C\c2coc3ccccc3c2=O)C(=O)N=C2SC=CN12	TRPC6 act 26.4, TRPC6 inhibitor -7.96 | HEK293 MPD ctr-2 640.0% | HEK293 MPD ctr 2-2 118.5% | TRPC4 ctr mod 119.0% | TRPC4/MOR inh 2 77.0% | TRPC6 block conf inactive | TRPC6 act conf 107.0%
COc1ccc(NC(=O)CSc2nc3ccccc3c(=O)n2CCCN2CCC(C)CC2)c(OC)c1	TRPC6 inhibitor -9.2 | TRPC4 spec 2 22% | TRPC4 spec inactive | HEK293 MPD ctr 2-1 inactive | HEK293 MPD ctr-1 5.8% | TRPC6 block conf 57% | TRPC6 act conf inactive
Cc1cnc(C(=O)N2CCCC(C(=O)c3ccc(Cl)cc3C)C2)cn1 (centres undefined)	TRPC6 inhibitor -5.3 | HEK293 MPD ctr-2 inactive | HEK293 MPD ctr 2-2 inactive | TRPC4 ctr mod 14% | TRPC4/MOR inh 2 inactive | TRPC6 block conf 46%
O=C(COc1ccc(Cl)cc1Cl)NN=C1CCCCC1	none
NC(=O)c1ccc(NC(=O)COC(=O)C2(c3cccc(F)c3)CCCC2)cc1	none
COC(=O)c1cc(C(=O)c2cc(F)ccc2O)cn2c(=O)c3c(C)c(C)sc3nc12	TRPC6 inhibitor -5.4 | HEK293 MPD ctr-2 inactive | HEK293 MPD ctr 2-2 inactive | TRPC4 ctr mod inactive | TRPC4/MOR inh 2 44% | TRPC6 block conf inactive | TRPC6 act conf inactive
COCCNc1cc(C)nc2cc(-c3ccc(C)cc3)nn12	none
COc1ccc(C(=O)C2CCCCC2=O)cc1 (centres undefined)	none
Cc1nc2nc(C)c(CCC(=O)N3CCN(c4ccccn4)CC3)c(C)n2n1	none
COc1ccccc1N1CCN(C(=O)c2cc(C(C)(C)C)oc2C)CC1	none
CCCN(CC1CCCO1)C(=O)c1cc(COc2cccc(OC)c2)on1 (centres undefined)	none
O=C(NCc1ccco1)c1ccc2c(c1)S(=O)(=O)c1ccccc1C2=O	none
CCOC(=O)c1sc2nc3c(SCC(=O)O)cc(C(=O)c4cc(F)ccc4O)cn3c(=O)c2c1C	none
CCN1C(=O)/C(=C/C=C2/Sc3ccc4ccccc4c3N2CCO)SC1=S	none
Cc1ccc(S(=O)(=O)C2CS(=O)(=O)CC2O)cc1 (centres undefined)	none
N=c1c(C(=O)NCc2ccco2)cc2c(=O)n3ccccc3nc2n1Cc1ccccc1	TRPC6 inhibitor -7.1 | HEK293 MPD ctr-2 inactive | HEK293 MPD ctr 2-2 inactive | TRPC4 ctr mod -40% | TRPC4/MOR inh 2 46% | TRPC6 block conf inactive | TRPC6 act conf inactive
CC(C)Cc1ccc(C2=CSC3=NCCN23)cc1	TRPC6 inhibitor -5.82 | HEK293 MPD ctr-2 94.5% | HEK293 MPD ctr 2-2 inactive | TRPC4 ctr mod inactive | TRPC4/MOR inh 2 55.0% | TRPC6 block conf 48.5%
CN1CCN(Cc2nc3ccccc3c(=O)n2CC#N)CC1	TRPC6 inhibitor -6.86 | TRPC4 spec 2 inactive | TRPC4 spec inactive | HEK293 MPD ctr 2-1 inactive | HEK293 MPD ctr-1 inactive | TRPC6 block conf inactive | TRPC6 act conf inactive
